Experimental data reported in ChEMBL document CHEMBL1156889, “Synthesis and biological evaluation of (phenylpiperazinyl-propyl)arylsulfonamides as selective 5-HT(2A) receptor antagonists” (Bioorg Med Chem, 2010).

Assays:
[1] = molecular target: 5-hydroxytryptamine receptor 7 (Homo sapiens, UniProt P34969); test: Displacement of [3H]LSD from human recombinant 5HT7 receptor expressed in CHO cells; type: cell-based
Outline: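 Membranes from stably transfected CHO cells. Reaction mix held 3 nM [3H]LSD and test compound in 50 mM Tris-HCl pH 7.4 with 10 mM MgCl2 and 0.5 mM EDTA, incubated 90 min at 27 °C. Stopped by rapid filtration on GF/C filters presoaked in 0.3% polyethylenimine, then scintillation counted. Methiothepin defined nonspecific binding. 7-8 concentrations were run in duplicate, and IC50 came from nonlinear regression of isotherms from three assays.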

[2] = molecular target: 5-hydroxytryptamine receptor 2A (Homo sapiens, UniProt P28223); test: Displacement of [3H]ketanserin from human recombinant 5HT2A receptor expressed in avCHO-K1 cells; type: cell-based, CHO-K1
Outline: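 Used frozen membranes. [3H]ketanserin was at 1 nM, with mianserin defining nonspecific binding. Incubated 15 min at 37 °C in 50 mM Tris-HCl pH 7.4, then harvested on GF/C glass fiber filters presoaked in 0.05% Brij.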

[3] = molecular target: Serotonin 2 receptors; 5-HT2a & 5-HT2c (Homo sapiens) (UniProt P28223+P28335); test: Selectivity for human recombinant 5HT2A receptor over human recombinant 5HT2C receptor
[4] = molecular target: T1, 5-hydroxytryptamine receptor 2C (Homo sapiens, UniProt P28335); test: Displacement of [3H]mesulergine from human recombinant 5HT2C receptor expressed in CHO-K1 cells; type: cell-based
T1 sequence (P28335 whole entry): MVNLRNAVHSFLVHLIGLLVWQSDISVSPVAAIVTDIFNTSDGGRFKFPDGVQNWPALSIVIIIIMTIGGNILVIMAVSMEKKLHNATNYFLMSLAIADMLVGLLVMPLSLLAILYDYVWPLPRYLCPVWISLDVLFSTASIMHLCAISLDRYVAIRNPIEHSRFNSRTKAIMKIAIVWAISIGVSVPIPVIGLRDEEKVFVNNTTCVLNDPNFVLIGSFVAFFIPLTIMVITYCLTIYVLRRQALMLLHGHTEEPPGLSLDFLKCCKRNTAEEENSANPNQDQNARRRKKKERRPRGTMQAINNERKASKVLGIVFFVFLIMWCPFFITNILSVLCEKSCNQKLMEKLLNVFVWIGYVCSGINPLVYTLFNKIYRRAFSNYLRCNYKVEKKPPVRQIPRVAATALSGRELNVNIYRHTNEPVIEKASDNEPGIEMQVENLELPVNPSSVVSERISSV
Outline: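 Frozen membranes from a stable cell line were incubated with 1 nM [3H]mesulergine and test compound in 50 mM Tris-HCl pH 7.7 containing 0.1% ascorbic acid and pargyline, 30 min at 37 °C. Mianserin defined nonspecific binding. Terminated by rapid filtration through GF/C filters presoaked in 1% BSA.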

Homo sapiens = organism: Homo sapiens; test: Selectivity for human recombinant 5HT2A receptor over human recombinant 5HT7 receptor

Chain of Serotonin 2 receptors; 5-HT2a & 5-HT2c (Homo sapiens) (P28223 whole entry, looked up, one chain of several): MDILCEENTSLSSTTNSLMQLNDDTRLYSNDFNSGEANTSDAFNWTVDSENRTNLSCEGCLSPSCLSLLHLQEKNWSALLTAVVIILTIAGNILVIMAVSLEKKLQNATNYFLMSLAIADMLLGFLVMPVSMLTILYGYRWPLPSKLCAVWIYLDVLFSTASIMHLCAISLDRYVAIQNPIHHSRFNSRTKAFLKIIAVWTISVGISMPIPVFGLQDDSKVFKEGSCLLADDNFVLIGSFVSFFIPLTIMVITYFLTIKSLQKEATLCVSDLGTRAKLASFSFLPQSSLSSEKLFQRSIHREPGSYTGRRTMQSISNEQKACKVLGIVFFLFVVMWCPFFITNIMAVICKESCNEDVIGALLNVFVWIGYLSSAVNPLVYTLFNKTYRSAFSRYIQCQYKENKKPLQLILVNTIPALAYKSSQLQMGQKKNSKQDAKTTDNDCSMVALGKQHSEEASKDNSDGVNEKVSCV
Chain of 5-hydroxytryptamine receptor 2A (P28223 whole entry): as the sequence (P28223 whole entry, looked up, one chain of several) above
Chain of 5-hydroxytryptamine receptor 7 (P34969 whole entry): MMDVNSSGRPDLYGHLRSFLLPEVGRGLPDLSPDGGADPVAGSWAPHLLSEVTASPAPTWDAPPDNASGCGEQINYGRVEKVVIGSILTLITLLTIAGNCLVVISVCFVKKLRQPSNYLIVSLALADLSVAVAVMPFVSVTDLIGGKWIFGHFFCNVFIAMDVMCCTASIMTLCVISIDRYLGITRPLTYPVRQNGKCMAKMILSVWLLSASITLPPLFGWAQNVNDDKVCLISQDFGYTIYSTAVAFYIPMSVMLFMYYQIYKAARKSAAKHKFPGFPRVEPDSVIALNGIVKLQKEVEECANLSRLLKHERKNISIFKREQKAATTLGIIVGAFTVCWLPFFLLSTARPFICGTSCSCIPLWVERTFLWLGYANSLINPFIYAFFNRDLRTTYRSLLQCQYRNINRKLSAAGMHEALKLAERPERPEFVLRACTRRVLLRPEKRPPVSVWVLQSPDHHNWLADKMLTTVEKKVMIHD

| SMILES | IC50 [1] [nM] | IC50 [2] [nM] | Ratio IC50 [3] | IC50 [4] [nM] | Ratio IC50 (Homo sapiens) |
| --- | --- | --- | --- | --- | --- |
| O=S(=O)(c1ccc2ccccc2c1)N(CCCN1CCN(c2ccc(F)cc2)CC1)CC1CCCCC1 | 1510 | 0.5 | 50 | 24 | 3000 |
| COc1ccccc1N1CCN(CCCN(CC2CCCCC2)S(=O)(=O)c2cccc3cccnc23)CC1 | 24 | 59.9 | – | 118 | – |
| O=S(=O)(c1ccc2ccccc2c1)N(CCCN1CCN(c2ccccc2)CC1)CC1CC1 | 117 | 35.9 | – | 479 | – |
| O=[N+]([O-])c1ccc(S(=O)(=O)N(CCCN2CCN(c3ccccc3)CC2)CC2CC2)cc1 | 500 | 180 | – | 1940 | – |
| O=S(=O)(c1cccc2cccnc12)N(CCCN1CCN(c2ccc(Cl)c(Cl)c2)CC1)CC1CCCCC1 | 2300 | 7.7 | – | 66.5 | – |
| COc1ccc(S(=O)(=O)N(CCCN2CCN(c3ccccc3OC)CC2)CC2CC2)cc1 | 316 | 2210 | – | 1980 | – |
| COc1ccccc1N1CCN(CCCN(CC2CC2)S(=O)(=O)c2cccc3cccnc23)CC1 | 12.3 | 561 | – | 8310 | – |
| CC(CCN1CCN(c2ccccc2)CC1)NS(=O)(=O)c1ccc2ccccc2c1 (centres undefined) | 657 | 12.7 | 16 | 200 | 50 |
| COc1ccccc1N1CCN(CCCN(CC2CCCCC2)S(=O)(=O)c2ccc3ccccc3c2)CC1 | 500 | 11.6 | – | 70 | – |
| COc1ccccc1N1CCN(CCC(C)NS(=O)(=O)c2ccc3ccccc3c2)CC1 (centres undefined) | 316 | 664 | – | 539 | – |
| COc1ccc(S(=O)(=O)N(CCCN2CCN(c3cccc(C(F)(F)F)c3)CC2)CC2CCCCC2)cc1 | 678 | 19.5 | – | 33 | – |
| O=S(=O)(c1cccc2cccnc12)N(CCCN1CCN(c2ccc(F)cc2)CC1)CC1CC1 | 35.3 | 8.3 | – | 4750 | – |
| O=S(=O)(c1cccc2cccnc12)N(CCCN1CCN(c2ccccc2)CC1)CC1CCCCC1 | 419 | 34.6 | – | 843 | – |
| COc1ccc(S(=O)(=O)N(CCCN2CCN(c3ccccc3)CC2)CC2CC2)cc1 | 121 | 136 | – | 691 | – |
| O=S(=O)(c1cccc2cccnc12)N(CCCN1CCN(c2ccccc2)CC1)CC1CC1 | 749 | 292 | – | 2160 | – |
| O=S(=O)(c1ccc(F)cc1)N(CCCN1CCN(c2ccccc2)CC1)CC1CCCCC1 | 110 | 13.2 | – | 294 | – |
| COc1ccccc1N1CCN(CCCN(CC2CC2)S(=O)(=O)c2ccc3ccccc3c2)CC1 | 188 | 85.8 | – | 549 | – |
| O=S(=O)(c1cccc2ccccc12)N(CCCN1CCN(c2ccccc2)CC1)CC1CCCCC1 | 195 | 2.6 | – | 50.7 | – |
| O=S(=O)(c1cccc2cccnc12)N(CCCN1CCN(c2cccc(C(F)(F)F)c2)CC1)CC1CCCCC1 | 160 | 29.1 | – | 38.8 | – |

| SMILES | IC50 [1] [nM] | IC50 [2] [nM] | Ratio IC50 [3] | IC50 [4] [nM] | Ratio IC50 (Homo sapiens) |
| --- | --- | --- | --- | --- | --- |
| O=S(=O)(c1ccc2ccccc2c1)N(CCCN1CCN(c2ccc(F)cc2)CC1)CC1CC1 | 49.6 | 51 | – | 343 | – |
| COc1ccc(S(=O)(=O)N(CCCN2CCN(c3cccc(C(F)(F)F)c3)CC2)CC2CC2)cc1 | 124 | 726 | – | 1030 | – |
| O=[N+]([O-])c1ccc(S(=O)(=O)N(CCCN2CCN(c3ccccc3)CC2)CC2CCCCC2)cc1 | 87 | 4.2 | – | 45.7 | – |
| COc1ccc(S(=O)(=O)N(CCCN2CCN(c3ccc(F)cc3)CC2)CC2CCCCC2)cc1 | 980 | 3.4 | – | 40 | – |
| O=S(=O)(c1ccc2ccccc2c1)N(CCCN1CCN(c2ccccc2)CC1)CC1CCCCC1 | 1240 | 0.7 | 100 | 65 | 1500 |
| CC(CCN1CCN(c2ccc(F)cc2)CC1)NS(=O)(=O)c1ccc2ccccc2c1 (centres undefined) | 526 | 6.2 | 15 | 90 | 85 |
| O=S(=O)(c1cccc2ccccc12)N(CCCN1CCN(c2ccccc2)CC1)CC1CC1 | 152 | 171 | – | 1460 | – |
| COc1ccc(S(=O)(=O)N(CCCN2CCN(c3ccccc3OC)CC2)CC2CCCCC2)cc1 | 172 | 16.3 | – | 200 | – |
| O=S(=O)(c1cccc2cccnc12)N(CCCN1CCN(c2cccc(C(F)(F)F)c2)CC1)CC1CC1 | 6.3 | 75 | – | 694 | – |
| O=S(=O)(c1ccc(C(F)(F)F)cc1)N(CCCN1CCN(c2ccccc2)CC1)CC1CC1 | 334 | 70.8 | – | 565 | – |
| CC(CCN1CCN(c2cccc(C(F)(F)F)c2)CC1)NS(=O)(=O)c1ccc2ccccc2c1 (centres undefined) | 363 | 180 | – | 942 | – |
| O=S(=O)(c1ccc(F)cc1)N(CCCN1CCN(c2ccccc2)CC1)CC1CC1 | 147 | 142 | – | 1980 | – |
| O=S(=O)(c1cccc2cccnc12)N(CCCN1CCN(c2ccc(F)cc2)CC1)CC1CCCCC1 | 442 | 5.1 | – | 136 | – |
| O=S(=O)(c1ccc2ccccc2c1)N(CCCN1CCN(c2cccc(C(F)(F)F)c2)CC1)CC1CC1 | 342 | 221 | – | 304 | – |
| COc1ccc(S(=O)(=O)N(CCCN2CCN(c3ccccc3)CC2)CC2CCCCC2)cc1 | 567 | 9.4 | – | 79 | – |
| COc1ccc(S(=O)(=O)N(CCCN2CCN(c3ccc(F)cc3)CC2)CC2CC2)cc1 | 93 | 72.5 | – | 723 | – |
| O=S(=O)(c1ccc(C(F)(F)F)cc1)N(CCCN1CCN(c2ccccc2)CC1)CC1CCCCC1 | 456 | 7.1 | – | 156 | – |
| O=S(=O)(c1ccc2ccccc2c1)N(CCCN1CCN(c2cccc(C(F)(F)F)c2)CC1)CC1CCCCC1 | 888 | 13.1 | – | 66 | – |
